Source: PubChem BioAssay
Hits are enriched below; roughly 2.9% of the tested compounds scored in any of these assays.
mABHD4 FP: inhibitors of mouse ABHD4. actives 0.54% (n = 370,000). AID 720543. inhibition, % at 8.92 µM. Q8VD66. purified mABHD4, FP-Rh probe fluorescence polarization;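 active = inhibition exceeding the mean over every tested compound plus 3 SD, cut at about 30% in these data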;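 note: 0% = plate median of compound wells and 100% = S159A mutant with DMSO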
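Assay system: mouse ABHD4 enzyme, wild type / Also added: fluorescent activity-based probe FP-Rh / Doses: single nominal dose of 8.92 µM, 0.89% DMSO final / Timing: 45 min compound pre-incubation plus 60 min probe step, 25 °C / Signal: FP readout, ex 525 nm / em 598 nm / Control set: S159A mutant/DMSO as 100%, compound-well median as 0%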
PRMT1 inh: blocks human protein arginine methyltransferase 1; recombinant PRMT1, activity-based probe fluorescence polarization; AID 652257; actives 1.3% (n = 370,000); inhibition, % at 2.79 µM; Q99873;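 active = inhibition above about 21% made by adding two undisclosed values, limit read from the data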
TCR-CD3 inh: blocks the human TCR-CD3 interaction. TAMRA-labeled TCR probe fluorescence, biochemical. inhibition, % at 9.4 µM. actives 0.37% (n = 360,000). AID 651800; in the data active = inhibition above about 19%;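 note: recombinant mutant TCR 2C K166C tagged with TAMRA read by polarization; 0% = receptor in buffer alone and 100% = receptor with positive control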
HTRA1 inh: inhibitors of human serine peptidase HTRA1; AID 504803; actives 0.5% (n = 340,000); inhibition, % at 5.96 µM; recombinant HTRA1, FP-rhodamine activity-based probe, fluorescence polarization; Q92743; in the data active = inhibition above about 36%;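 note: 0% = enzyme with DMSO and 100% = wells lacking enzyme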
Target sequence (Q92743 whole entry, looked up): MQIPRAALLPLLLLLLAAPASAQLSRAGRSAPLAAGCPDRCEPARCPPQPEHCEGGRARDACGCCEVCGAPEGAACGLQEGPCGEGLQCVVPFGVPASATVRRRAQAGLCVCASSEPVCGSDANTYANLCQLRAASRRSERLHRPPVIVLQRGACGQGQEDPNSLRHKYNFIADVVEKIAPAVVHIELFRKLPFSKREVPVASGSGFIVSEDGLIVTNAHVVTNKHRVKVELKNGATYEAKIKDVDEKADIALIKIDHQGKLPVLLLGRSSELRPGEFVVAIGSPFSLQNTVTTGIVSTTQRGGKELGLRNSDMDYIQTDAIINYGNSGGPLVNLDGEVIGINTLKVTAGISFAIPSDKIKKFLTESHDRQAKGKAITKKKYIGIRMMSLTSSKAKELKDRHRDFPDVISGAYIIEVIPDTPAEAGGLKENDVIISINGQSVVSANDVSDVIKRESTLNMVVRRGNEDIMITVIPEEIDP
ATG4B inhibitor: inhibitors of human ATG4B cysteine protease | actives 0.51% (n = 340,000) | inhibition, % at 8.33 µM | ATG4B cleavage of LC3-PLA2, NBD-HPC fluorescence, 1 h | AID 504462; in the data active = inhibition above about 40%
SIAE primary: blocks human sialic acid acetylesterase | Q9HAT2 | SIAE FP-Rh probe binding, fluorescence polarization | actives 0.69% (n = 370,000) | inhibition, % at 9.66 µM | AID 1053197;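 active = inhibition above a cutoff: mean of compounds within the control limits plus 3 SD of those, cut at about 17% in these data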;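 note: 0% = plate median of compound wells and 100% = probe without SIAE protein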
PRMT1 inh conf: confirmation of human PRMT1 inhibitors. inhibition, % at 2.79 µM. AID 687036. actives 42% (n = 3,300). shares compounds with PRMT1 inh. recombinant His-PRMT1, activity-based probe fluorescence polarization;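 active = mean inhibition across replicates above the hit cutoff derived for the earlier primary screen, cut at about 22% in these data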
Numbers without * were called inactive; nt = not tested or not shown; ! = not confirmed by another sample.

SMILES | mABHD4 FP | PRMT1 inh | TCR-CD3 inh | HTRA1 inh | ATG4B inhibitor | SIAE primary | PRMT1 inh conf
COCCNC(=O)c1c(N)n(Cc2ccco2)c2nc3ccccc3nc12 | 4 | 12 | 1 | 9 | -17 | -5 | nt
O=C(OCC(=O)c1ccc([N+](=O)[O-])cc1)/C(=C/c1ccc(Cl)cc1)NC(=O)c1ccccc1 | 6 | 46* | -9 | -3 | -5 | 5 | 3
O=C1c2ccccc2-c2cc3ccccc3cc21 | 4 | 9 | 7 | -24 | -2 | -12 | nt
COc1ccc(N2C(=O)/C(=C/c3ccc(OC)c(OC)c3)C(=O)NC2=S)cc1 | 4 | 41* | -4 | 0 | -2 | -3 | 49*
O=[N+]([O-])c1cccc(CN2CCN(Cc3ccc(Br)cc3)CC2)c1 | 10 | 1 | -4 | -4 | 0 | 5 | nt
CCc1c(C)nc(N)nc1N1N=C1SC(C(C)=O)C(C)=O | -2 | -1 | 3 | 4 | 7 | 0 | nt
COC(=O)C1=C(c2ccc3ccccc3c2)C[C@@H]2CC[C@H]1N2C(=O)NC(C)C | 5 | 1 | 1 | 1 | -10 | 5 | nt
CNC(=O)CSP(=S)(OC)OC | -2 | 32* | -1 | 4 | -7 | 12 | 29*
CCc1ccc(N2C(=O)NC(=O)/C(=C\C=C\c3ccco3)C2=O)cc1 | -14 | 27* | -15 | 8 | 6 | -15 | 6
CN1C(=O)NC(=O)/C(=C/c2ccc(C(=O)O)cc2)C1=O | -4 | 31* | -3 | 1 | -2 | 7 | 6
CN(C)C(=S)SSC(=S)N(C)C | 2 | 87* | 5 | 1 | -9 | 0 | 102*
c1cnc(N2CCNCC2)nc1 | -7 | 6 | -2 | 2 | -3 | 1 | nt
NC(=S)/N=C/c1c(O)[nH]c(=O)[nH]c1=O | 3 | 34* | 10 | 9 | 7 | -5 | 4
COc1ccc(C2CN(C)CC2C(=O)c2ccc(C)cc2)cc1Cl (configuration not stated) | 6 | -1 | 5 | -1 | -4 | 4 | nt
CC(=O)N1c2ccccc2C(c2ccccc2)=NCC1C(=O)NC1CCCCC1 (configuration not stated) | -2 | 5 | nt | nt | nt | -5 | nt
Nc1ccccc1C(=O)OCC(=O)N1CCc2ccccc21 | 2 | 1 | -4 | -9 | -1 | 7 | nt
COc1ccc(/C=N/N=C(/N)N[N+](=O)[O-])c(OC)c1 | -4 | 3 | -5 | 0 | -11 | -2 | nt
O=C1NC(=O)N(Cc2ccccc2)C(=O)/C1=C\c1ccco1 | -23 | 17 | -17 | 3 | 16 | -4 | nt
O=C(O)Cn1cc(/C=C2\C(=O)NC(=O)N(Cc3ccco3)C2=O)c2ccccc21 | -2 | 27* | 2 | -11 | 2 | -7 | 20
NS(=O)(=O)c1ccc(-c2ccc(C=C3C(=O)NC(=S)NC3=O)o2)cc1 | 15 | 47* | 9 | nt | nt | 2 | 68*
Cc1nc2ccsc2c(=O)n1-c1ccccc1Cl | 0 | -3 | 2 | -2 | -3 | -1 | nt
Cc1cc2c(C(F)(F)F)cc(=O)oc2c2c1NCCC2 | 15 | 38* | -4 | -1 | -5 | 5 | 58*
COc1ccc2c(c1)[C@@]13CCC=C[C@H]1[C@@H](C2)NCC3 | 11 | -2 | 2 | 6 | -3 | 1 | nt
COC(=O)N(c1ccccc1)P1(=S)OCCO1 | -2 | 30* | 0 | 2 | 0 | 4 | 44*
CC1(C)C2([N+](=O)[O-])CNCC1([N+](=O)[O-])CNC2 | -3 | -3 | 0 | 1 | 13 | -4 | nt
SMILES | mABHD4 FP | PRMT1 inh | TCR-CD3 inh | HTRA1 inh | ATG4B inhibitor | SIAE primary | PRMT1 inh conf
COP(=S)(OC)SCN1C(=O)c2ccccc2C1=O | 0 | 59* | 5 | 0 | 0 | 5 | 76*
COC(=O)C1=C(C(=O)OC)C2OC1c1cc3ccccc3cc12 | -4 | 64* | -11 | 1 | -13 | -1 | 46*
O=C(NCCN1CCC2(CC1)C(=O)NCN2c1ccccc1)c1cccc2c1-c1ccccc1C2=O | 1 | 11 | 1 | nt | nt | 5 | nt
COC(=O)COc1ccc(/C=C2\C(=O)NC(=S)N(c3ccc(C)cc3)C2=O)cc1OC | 5 | 32* | -6 | -3 | 0 | -2 | 27*
Cn1cnc([N+](=O)[O-])c1Sc1ccc([N+](=O)[O-])cc1 | -2 | 48* | -9 | 5 | 4 | -2 | 13
CC(C)NC(C)Cc1ccc(I)cc1 (configuration not stated) | -1 | 1 | 6 | 0 | 7 | 2 | nt
Cc1cc(N2CCNC[C@H]2C)ccc1N1CCN[C@@H](C)C1 | -3 | -6 | 3 | nt | nt | -2 | nt
O=c1[nH]sc2cc(F)ccc12 | 10 | 73* | 5 | 2 | -5 | 7 | 69*
Cc1cc(N2CCNC[C@H]2C)ccc1N1CC[C@@H](O)C1 | 25 | 51* | -2 | nt | nt | 9 | 8
N#Cc1c(/N=C/C2C(=O)NC(=S)NC2=O)sc2c1CCCC2 | -14 | 26* | -16 | -53 | 24 | -41 | 7
COc1ccc(C(C)=O)cc1Cc1c(O)[nH]c(=S)[nH]c1=O | 5 | 28* | 1 | -1 | -2 | -1 | -1
O=P(C(Cl)Cl)(N1CCOCC1)N1CCOCC1 | -7 | 0 | 4 | -1 | -3 | 6 | nt
Cc1cc(C)cc(N2C(=O)NC(=O)/C(=C\C=C\c3ccco3)C2=O)c1 | -14 | 15 | -17 | 11 | 8 | -31 | nt
O=C(c1ccc2c(c1)OCO2)C1CCCN(Cc2ccc(F)c(F)c2)C1 (configuration not stated) | -8 | -1 | 7 | -6 | 9 | 1 | nt
Nc1ccc2ccc3cccc[n+]3c2c1 | 6 | 175* | 4 | 13 | -17 | 1 | 150*
Cc1ccc(OP2(=O)Nc3cc(C)c(C)cc3S2)cc1 (configuration not stated) | 8 | 67* | 3 | 13 | -1 | 15 | 60*
CCOc1c(P(=S)(N(C)C)N(C)C)c(C)nn1-c1ccccc1 | 5 | -1 | 1 | 1 | -5 | 8 | nt
CCOC(=O)C1SC2(C(F)(F)F)CC1(O)c1c(C)cc(C)nc1O2 (configuration not stated) | -7 | 73* | 2 | 4 | 4 | 2 | 63*
CCOC(=O)CC[C@@H]1CC[C@]2(CCCN(Cc3ccccn3)C2)O1 | 4 | 3 | nt | nt | nt | 0 | nt
c1ccc(CCN2CCC3CCNC3C2)cc1 (configuration not stated) | -6 | -4 | 3 | nt | nt | 2 | nt
